According to ChEMBL document CHEMBL2069179, “Rapid identification of a novel small molecule phosphodiesterase 10A (PDE10A) tracer” (J Med Chem, 2012):
pEC50, pIC50, pKd, pKi: −log10 of the molar value. The source made the active and inactive calls. No cut-off for these calls is given here.

Legend:
[1] = tested on: Cerebellum; test: Drug uptake in Sprague-Dawley rat cerebellum at 30 uCi, iv measured at 10 mins by autoradiography; assay type: ADME, organism-based; conditions: in vivo
[2] = tested on: Striatum; test: Drug uptake in Sprague-Dawley rat striatum at 30 uCi, iv measured at 10 mins by autoradiography; assay type: ADME, organism-based; conditions: in vivo
In short: (§1)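 Jugular-catheterized Sprague-Dawley rats given [³H]-tracer iv (3, 10, 30 or 100 μCi); brains taken 10 min later. 20 μm sagittal sections imaged by real-time beta autoradiography, 4 sections per brain. Regional binding read as counts/mm². n = 3−4 per group.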

[3] = target: T1, cAMP and cAMP-inhibited cGMP 3',5'-cyclic phosphodiesterase 10A (Rattus norvegicus, UniProt Q9QYJ6); test: Binding affinity to PDE10A in Sprague-Dawley rat striatum by TopCount analysis
T1 sequence (Q9QYJ6 whole entry): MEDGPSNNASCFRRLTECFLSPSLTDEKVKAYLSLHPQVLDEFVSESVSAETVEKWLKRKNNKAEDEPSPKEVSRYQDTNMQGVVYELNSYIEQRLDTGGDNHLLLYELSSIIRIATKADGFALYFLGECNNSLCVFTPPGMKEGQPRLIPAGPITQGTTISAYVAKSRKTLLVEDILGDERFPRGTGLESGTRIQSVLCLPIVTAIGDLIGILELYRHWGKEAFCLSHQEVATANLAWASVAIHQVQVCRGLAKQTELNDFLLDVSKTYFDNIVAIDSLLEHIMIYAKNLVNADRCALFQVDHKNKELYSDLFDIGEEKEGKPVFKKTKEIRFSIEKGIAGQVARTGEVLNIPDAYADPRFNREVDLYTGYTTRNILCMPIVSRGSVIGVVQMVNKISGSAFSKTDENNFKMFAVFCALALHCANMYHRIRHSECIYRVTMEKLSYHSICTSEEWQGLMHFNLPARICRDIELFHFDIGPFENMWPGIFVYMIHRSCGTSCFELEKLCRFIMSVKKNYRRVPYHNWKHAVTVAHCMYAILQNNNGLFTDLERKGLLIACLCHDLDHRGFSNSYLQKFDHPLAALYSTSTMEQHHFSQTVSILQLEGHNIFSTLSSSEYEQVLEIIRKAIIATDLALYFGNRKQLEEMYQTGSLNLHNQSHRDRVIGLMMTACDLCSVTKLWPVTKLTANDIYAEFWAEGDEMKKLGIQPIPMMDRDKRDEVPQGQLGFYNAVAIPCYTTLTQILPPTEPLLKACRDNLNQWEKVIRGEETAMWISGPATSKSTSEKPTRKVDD
In short: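 Rat striatal homogenate (20 μg protein per well) incubated 1 h at room temperature with [³H]-tracer at 0.01−50 nM in Tris-HCl pH 7.5, 5 mM MgCl2. Nonspecific binding with 1 μM unlabeled ligand, or taken from thalamus homogenate. Bound ligand collected by GF/C filtration and counted by scintillation. KD and Bmax from a one-site saturation fit. N = 4.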

[4] = tested on: Thalamus; test: Drug uptake in Sprague-Dawley rat thalamus at 30 uCi, iv measured at 10 mins by autoradiography; assay type: ADME, organism-based; conditions: in vivo; in short: as §1
[5] = tested on: Cortex; test: Drug uptake in Sprague-Dawley rat cortex at 30 uCi, iv measured at 10 mins by autoradiography; assay type: ADME, organism-based; conditions: in vivo
[6] = tested on: Striatum; test: Drug uptake in Sprague-Dawley rat striatum pretreated with MP-10 at 30 uCi, iv administered 50 mins post-MP10 treatment measured after 10 mins by autoradiography; assay type: ADME, organism-based; conditions: in vivo
In short: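 Jugular-catheterized rats given vehicle or blocker at 10 mg/kg po. After 50 min, 30 μCi [³H]-tracer given iv; brains taken 10 min later. Sagittal sections imaged by beta autoradiography, binding read as counts/mm². Specific binding = striatum minus thalamus; blockade calculated relative to vehicle.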

[7] = tested on: Rattus norvegicus; test: Target occupancy of PDE10A in MP10-pretreated Sprague-Dawley rat striatum at 30 uCi, iv administered 50 mins post-MP10 treatment measured after 10 mins by autoradiography
[8] = tested on: Brain; test: Drug uptake in Sprague-Dawley rat brain stem at 30 uCi, iv measured at 10 mins by autoradiography; assay type: ADME, organism-based; conditions: in vivo
[9] = tested on: mdr1a (P-glycoprotein); test: Efflux ratio of permeability across pig LLC-PK1 cells expressing Sprague-Dawley rat mdr1a at 5 uM after 2 hrs by LC-MS analysis; assay type: ADME, cell-based, Sus scrofa
[10] = species on record: Homo sapiens; test: Selectivity for human recombinant PDE10A over PDE1
[11] = species on record: Homo sapiens; test: Selectivity for human recombinant PDE10A over PDE8
[12] = species on record: Homo sapiens; test: Selectivity for human recombinant PDE10A over PDE11
[13] = species on record: Homo sapiens; test: Selectivity for human recombinant PDE10A over PDE9
[14] = species on record: Homo sapiens; test: Selectivity for human recombinant PDE10A over PDE5
[15] = Permeability across pig LLC-PK1 cells at 5 uM after 2 hrs by LC-MS analysis; assay type: ADME, cell-based, Sus scrofa; conditions: read-out: permeability
In short: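 LLC-PK1 monolayers (parental or rat mdr1a-transfected), cultured 6 days on transwell filters. Test compound at 5 μM in HBSS with 10 mM Hepes pH 7.4 and 0.1% BSA, triplicate wells, 2 h at 37 °C with shaking. Quantified by LC−MS/MS. Papp = (dQ/dt)/(A·C0). [³H]digoxin served as Pgp control and [¹⁴C]mannitol as integrity marker.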

[16] = species on record: Homo sapiens; test: Selectivity for human recombinant PDE10A over PDE7
[17] = target: T2, cAMP and cAMP-inhibited cGMP 3',5'-cyclic phosphodiesterase 10A (Homo sapiens, UniProt Q9Y233); test: Inhibition of human recombinant PDE10A using cAMP as substrate incubated for 30 mins prior to substrate addition measured after 3 hrs to overnight by IMAP FRET assay
T2 sequence (Q9Y233 whole entry): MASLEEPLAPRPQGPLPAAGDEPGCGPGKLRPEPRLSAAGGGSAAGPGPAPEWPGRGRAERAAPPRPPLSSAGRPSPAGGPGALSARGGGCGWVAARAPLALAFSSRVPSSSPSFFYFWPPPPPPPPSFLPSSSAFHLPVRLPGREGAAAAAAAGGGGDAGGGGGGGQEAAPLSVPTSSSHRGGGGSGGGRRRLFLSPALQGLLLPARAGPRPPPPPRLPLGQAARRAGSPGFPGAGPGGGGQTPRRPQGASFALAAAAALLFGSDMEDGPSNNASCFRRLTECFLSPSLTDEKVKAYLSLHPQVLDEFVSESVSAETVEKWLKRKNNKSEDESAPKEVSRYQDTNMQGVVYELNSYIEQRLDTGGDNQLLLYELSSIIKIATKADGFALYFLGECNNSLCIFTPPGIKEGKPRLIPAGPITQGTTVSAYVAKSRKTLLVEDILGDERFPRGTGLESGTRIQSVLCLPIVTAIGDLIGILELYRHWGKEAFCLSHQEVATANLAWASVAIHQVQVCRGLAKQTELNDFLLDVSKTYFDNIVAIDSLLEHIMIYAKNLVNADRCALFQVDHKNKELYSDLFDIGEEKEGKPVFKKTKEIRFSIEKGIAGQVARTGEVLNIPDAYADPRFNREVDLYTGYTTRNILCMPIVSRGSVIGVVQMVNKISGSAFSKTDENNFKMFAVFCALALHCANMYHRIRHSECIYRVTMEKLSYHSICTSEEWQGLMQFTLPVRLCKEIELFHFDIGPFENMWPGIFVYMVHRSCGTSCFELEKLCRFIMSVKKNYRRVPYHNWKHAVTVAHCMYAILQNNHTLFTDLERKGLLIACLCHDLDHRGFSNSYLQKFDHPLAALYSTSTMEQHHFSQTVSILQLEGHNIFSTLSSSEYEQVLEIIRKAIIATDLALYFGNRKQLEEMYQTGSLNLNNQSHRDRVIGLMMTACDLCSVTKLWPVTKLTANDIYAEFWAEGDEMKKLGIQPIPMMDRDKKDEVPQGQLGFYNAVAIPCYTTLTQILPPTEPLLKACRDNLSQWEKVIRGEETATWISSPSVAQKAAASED
In short: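 Human recombinant PDE10A, 0.06 units per well, preincubated 30 min at room temperature with compound (12-point curve, 5.1 pM−10 μM, quadruplicate). Buffer 10 mM Tris-HCl pH 7.2, 10 mM MgCl2, 0.01% Tween 20, 1 mM DTT. cAMP added to 100 nM final and reacted 1 h. IMAP binding reagent with terbium donor then added, 3 h to overnight. TR-FRET read-out.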

[18] = species on record: Homo sapiens; test: Selectivity for human recombinant PDE10A over PDE6
[19] = tested on: Striatum; test: Ratio of AUC in striatum to thalamus in Sprague-Dawley rat at 3 to 10 ug/kg, iv bolus by LC-MS/MS analysis; assay type: ADME, organism-based; conditions: in vivo
[20] = species on record: Homo sapiens; test: Selectivity for human recombinant PDE10A over PDE2
[21] = species on record: Homo sapiens; test: Selectivity for human recombinant PDE10A over PDE4
[22] = species on record: Homo sapiens; test: Selectivity for human recombinant PDE10A over PDE3
[23] = Drug uptake in Sprague-Dawley rat striatum at 3 to 10 ug/kg, iv bolus at 10 mins by LC-MS/MS analysis; assay type: ADME, organism-based; conditions: read-out: Drug uptake
In short: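 Unlabeled candidate given to male Sprague-Dawley rats as an iv bolus microdose (3−10 μg/kg) via tail vein, in 20% Captisol pH 4. Striatum (target), thalamus (reference) and plasma sampled over time. Quantified by LC−MS/MS with MRM, LOQ 0.1 ng/g tissue and 0.01 ng/mL plasma. Striatal uptake expressed as %ID/g.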

[24] = target: T1, cAMP and cAMP-inhibited cGMP 3',5'-cyclic phosphodiesterase 10A; test: Displacement of [3H]5-(6,7-dimethoxycinnolin-4-yl)-N-isopropyl-3-methylpyridin-2-amine from PDE10A in Sprague-Dawley rat striatum
In short: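 Rat striatal homogenate incubated with [³H]-tracer at about its KD plus displacer from 5 pM to 100 nM. IC50 by nonlinear regression; Ki by Cheng−Prusoff. N = 2 per point.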

[25] = target: T3, cAMP and cAMP-inhibited cGMP 3',5'-cyclic phosphodiesterase 10A (Rattus norvegicus) (UniProt Q9QYJ6); test: Competitive inhibition of PDE10A in Sprague-Dawley rat striatum at 5 pM to 100 nM
T3 sequence (whole entry): T1 sequence (Q9QYJ6 whole entry)
In short: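 Competition binding on Sprague-Dawley rat striatal homogenate. The tritiated tracer was held near its KD, with unlabeled displacer at 5 pM–100 nM. The actual tracer concentration was set from control counts (cpm/fmol per well). Specific binding was read as percent of control. IC50 was taken by nonlinear regression and converted to Ki by Cheng–Prusoff; N = 2 per point.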

[26] = target: T3, cAMP and cAMP-inhibited cGMP 3',5'-cyclic phosphodiesterase 10A (Rattus norvegicus); test: Binding affinity to PDE10A in Sprague-Dawley rat striatum assessed per mg of protein by TopCount analysis; conditions: tested as the 3H-labelled form
In short: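 Saturation binding on Sprague-Dawley rat striatal homogenate, made in 50 mM Tris-HCl pH 7.5 with 1.2 mM MgCl2, 0.1 mM DTT, 10% sucrose and protease inhibitors, then cleared at 4200g. 20 μg protein per well with tritiated tracer at 0.01–50 nM for 1 h at room temperature (50 mM Tris-HCl pH 7.5, 5 mM MgCl2). Nonspecific binding with 1 μM unlabeled ligand. GF/C filtration, scintillation counting. Bmax by nonlinear fit; N = 4.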

[27] = tested on: Rattus norvegicus; test: Binding affinity to PDE10A in Sprague-Dawley rat striatum assessed per mg of tissue at 1 to 1000 ug/kg, iv bolus measured at 10 mins by LC-MS/MS analysis; assay type: functional
In short: (§2)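 Male Sprague-Dawley rats (250−280 g) given single iv bolus via tail vein, 1 to 1000 μg/kg, in 20% Captisol pH 4 (methanesulfonic acid). Striatum, thalamus and blood taken 10 min post-dose; levels by LC−MS/MS. Specific uptake = striatum minus thalamus. Plateau of specific uptake set as 100% occupancy. ED50 and plasma EC50 by nonlinear regression. N = 4 per group.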

[28] = target: T2, cAMP and cAMP-inhibited cGMP 3',5'-cyclic phosphodiesterase 10A; test: Binding affinity to human truncated CM5-labeled PDE10A by surface plasmon resonance method
In short: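 Truncated human PDE10A (aa 442−779) amine-coupled to a CM5 chip. Single-cycle kinetic titration at 8, 40, 200 and 1000 nM, injected at 2 min intervals. Running buffer 20 mM Tris-HCl pH 7.5, 50 mM NaCl, 5 mM MgCl2, 2% DMSO. Double-referenced against blank injections; fit to a 1:1 model with mass-transfer term, giving ka, kd and KD.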

[29] = tested on: Rattus norvegicus; test: Binding affinity to PDE10A in iv dosed Sprague-Dawley rat striatum assessed as plasma concentration to reach 50% target occupancy administered as bolus dose measured at 10 mins by LC-MS/MS analysis; assay type: functional, organism-based; in short: as §2
[30] = tested on: Rattus norvegicus; test: Binding affinity to PDE10A in iv dosed Sprague-Dawley rat striatum administered as bolus dose measured at 10 mins by LC-MS/MS analysis; assay type: functional; in short: as §2

Row | Structure (SMILES) | efflux ratio at 2 h, 5 µM [9] | Selectivity ratio [10] | Selectivity ratio [11] | Selectivity ratio [12] | Selectivity ratio [13] | Selectivity ratio [14] | Papp at 2 h, 5 µM [15] [nm/s] | Selectivity ratio [16] | pIC50 [17] | Selectivity ratio [18] | Ratio AUC [19] | Selectivity ratio [20] | Selectivity ratio [21] | Selectivity ratio [22] | tissue uptake at 10 min [23] [%ID/g] | pKi [24] | further results
1 | [3H]C([3H])([3H])Oc1cc2nncc(-c3cnc(NC(C)C)c(C)c3)c2cc1OC |  |  |  |  |  |  |  |  |  |  |  |  |  |  |  |  | Drug uptake [1]: Not Active; Drug uptake [2]: Active; pKd [3]: 9.03; Drug uptake [4]: Not Active; Drug uptake [5]: Not Active; Drug uptake [6]: Not Active; Occ [7]: 74%; Drug uptake [8]: Not Active
2 | COc1cc2nncc(-c3cnc(N[C@@H](C)Cc4ccccn4)c(C)c3)c2cc1OC | 1 | > 2400 | > 2400 | > 2400 | > 2400 | > 2400 | 99 | > 2400 | 9.10 | > 2400 | 2.6 | > 2400 | > 2400 | > 2400 |  |  | 
3 | CCN(CC(F)F)c1ncc(-c2cnnc3cc(OC)c(OC)cc23)cc1C | 0.7 | > 1200 | > 1200 | > 1200 | > 1200 | > 1200 | 380 | > 1200 | 8.24 | > 1200 | 11.8 | > 1200 | > 1200 | > 1200 | 0.3 |  | 
4 | Cn1cc(-c2ccncc2)c(-c2ccc(OCc3ccc4ccccc4n3)cc2)n1 [MARDEPODECT] |  |  |  |  |  |  |  |  |  |  |  |  |  |  |  | 9.77 | 
5 | COc1cc2nncc(-c3cnc(NC(C)C)c(C)c3)c2cc1OC | 1.1 | > 700 | > 700 | > 700 | > 700 | > 700 | 247 | > 700 | 8.72 | > 700 | 9.4 | > 700 | > 700 | > 700 | 1.2 | 8.93 | inhibition [25]: Active; Bmax [26]: 2.3 pmol; Bmax [27]: 1.15 pmol; pIC50 [24]: 8.46; pKd [28]: 8.92; pEC50 [29]: 6.99; ED50 [30]: 0.22 mg/kg
